The format of data set [1] is in vivo, human. The method, boiled down:
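Routine TDM of trough serum sunitinib and N-desethyl sunitinib in one patient, reported as total concentration (the sum of both); the clinical target trough is 50-100 ng/ml. Sampling: immediately before dasatinib and on days 7, 32, 70 and 84. Sunitinib was given orally at 14 days on/7 days off: 50 mg/day, 37.5 mg/day from day 18, then 50/37.5 mg/day alternately from day 81.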

The format of data set [2] is in vivo, human. In a few lines:
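Serum from the patient was taken 8 h after dasatinib dosing, using the residue of samples drawn for sunitinib TDM, and assayed later by LC-MS/MS (LLOQ 0.5 ng/ml). Samples were from days 7, 32 and 84. Oral dasatinib was given at 60 mg/day, then 50 mg/day from day 28, alongside sunitinib; esomeprazole magnesium was a concomitant drug.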
This is another data set of the same source.

Data set [3] has as its system chronic myeloid leukemia (CML). Description: Response of chronic myeloid leukemia to dasatinib in the patient. Format: in vivo, human. The conditions noted are these: day 154 after starting dasatinib; BCR::ABL1^IS≤1%. The method, boiled down: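 Patient with chronic-phase CML took oral dasatinib at 60 mg/day from day 1. Cytogenetic response was defined as BCR::ABL1IS≤1% and assessed on day 154.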

For the next data set, the system named is CYP3A4. To be noted: cited from earlier work.
The conditions of data set [4]: cited from earlier work.
The next data set in a line: Adverse events. It counts as in vivo, human. To be noted: day -30; sunitinib 50 mg/day alone. The method, boiled down:
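Single patient with metastatic renal cell carcinoma on oral sunitinib monotherapy, 14 days on/7 days off, before dasatinib started (day 1). Adverse events graded by CTCAE. Hand-foot skin reaction was managed with heparinoid cream and diarrhea with bifidobacterial powder.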

For data set [5], the system named is metastatic renal cell carcinoma (mRCC). Put plainly: Course of metastatic renal cell carcinoma under sunitinib in the patient. To be noted: day 186; led to change from sunitinib to axitinib. It counts as in vivo, human.
The conditions of data set [6]: clinical practice, sum of sunitinib and N-desethyl sunitinib; cited from earlier work.
For data set [7] the following is noted: rats; ketoconazole combined with sunitinib; cited from earlier work.
[8] abbreviates: day 7, sunitinib 50 mg/day with dasatinib 60 mg/day.
[9] abbreviates: day 32, sunitinib 37.5 mg/day with dasatinib 50 mg/day.
Setting [10] is: day 84, sunitinib 50.0 and 37.5 mg/day alternately with dasatinib 50 mg/day.
[11] abbreviates: immediately before starting dasatinib, sunitinib 50 mg/day alone, 14 days on/7 days off.

Like-named read-outs stand apart in the source and are kept apart here.

Turning to `Cc1nc(Nc2ncc(C(=O)Nc3c(C)cccc3Cl)s2)cc(N2CCN(CCO)CC2)n1` [dasatinib], the “effect of dasatinib combination on sunitinib serum concentration” value in data set [1] (day 7 versus before dasatinib, sunitinib 50 mg/day) is listed as “no change”. Moreover, the dasatinib serum concentration in data set [2] (day 7, 8 h after administration, dasatinib 60 mg/day with sunitinib) was found to be 1.16 ng/mL; in [2] (day 84, 8 h after administration, dasatinib 50 mg/day with sunitinib), 2.75 ng/mL. Moreover, the concentration at 8 h in data set [2] (male, human, serum, oral, 50 mg/day) is 3 ng/mL. Besides, the “response for CML” value in [3] is “complete cytogenetic response”. In the data set with CYP3A4, the CYP3A4 inhibition result is “moderate”. For the same compound, the solubility entry in data set [4] is recorded as “pH-dependent”.

In the case of `CCN(CC)CCNC(=O)c1c(C)[nH]c(/C=C2\C(=O)Nc3ccc(F)cc32)c1C` [sunitinib], the trough serum concentration in data set [1] (setting [8]) is 64.9 ng/mL; in data set [1] (setting [9]) it was 28.6 ng/mL; in data set [1] (setting [10]), 38.7 ng/mL; in data set [1] (setting [11]) it was 63.7 ng/mL. Moreover, the “diarrhea, CTCAE grade” value in the data set “Adverse events” is given as 1. Moreover, the “hand-foot skin reaction (HFSR), CTCAE grade” value in the data set “Adverse events” came out at 1. Further, the “course of RCC metastases” value in data set [5] is “pancreatic and left adrenal metastases were enlarged”. The “target trough concentration as total sunitinib concentration” value in [6] is 50 to 100 ng/mL.

Consider `CCNCCNC(=O)c1c(C)[nH]c(/C=C2\C(=O)Nc3ccc(F)cc32)c1C` [N-desethyl sunitinib], for which the trough serum concentration in data set [1] (setting [8]) came to 12.2 ng/mL; in data set [1] (setting [9]) it was 4.7 ng/mL; in [1] (setting [10]), 7.4 ng/mL; in data set [1] (setting [11]), 13.7 ng/mL.

Take `CC(=O)N1CCN(c2ccc(OCC3COC(Cn4ccnc4)(c4ccc(Cl)cc4Cl)O3)cc2)CC1` (centres unmarked) [ketoconazole]: the “effect of combination on the concentration of sunitinib” value in [7] was “significantly increased”.
